{"source": "ChEMBL document CHEMBL3232930", "about": "“One-pot, four-component synthesis of novel cytotoxic agents 1-(5-aryl-1,3,4-oxadiazol-2-yl)-1-(1H-pyrrol-2-yl)methanamines” (Eur J Med Chem, 2014)", "key": {"A549": {"test_system": "A549", "test": "Cytotoxicity against human A549 cells assessed as reduction in cell viability after 24 hrs by MTT assay", "type": "functional, cell-based", "conditions": "A549, 24 h", "procedure,_shortened": "(§1)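 15,000 exponential-phase cells per well were seeded and incubated 24 h, then exposed to a range of test concentrations. Medium alone served as the negative control and doxorubicin as the positive control. MTT (5 mg/mL stock) was added for a further 4 h, and the formazan was dissolved in DMSO. Percent inhibition versus control was calculated, and IC50 was taken from the dose–inhibition curve. Each experiment was run three times.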"}, "HT-29": {"test_system": "HT-29", "test": "Cytotoxicity against human HT-29 cells assessed as reduction in cell viability after 24 hrs by MTT assay", "type": "functional, cell-based", "conditions": "HT-29, 24 h", "procedure,_shortened": "as §1"}, "[1]": {"test": "Cytotoxicity against human HT1080 cells assessed as reduction in cell viability after 24 hrs by MTT assay", "type": "functional, cell-based", "conditions": "HT-1080, 24 h", "procedure,_shortened": "as §1"}, "MCF7 [2]": {"test_system": "MCF7", "test": "Cytotoxicity against human MCF7 cells assessed as reduction in cell viability after 24 hrs by MTT assay", "type": "functional, cell-based", "conditions": "MCF7, 24 h", "procedure,_shortened": "as §1"}, "MCF7 [3]": {"test_system": "MCF7", "test": "Ratio of doxorubicin IC50 to compound IC50 for human MCF7 cells assessed as reduction in cell viability after 24 hrs by MTT assay", "type": "functional"}}, "data": [{"compound": "Clc1ccc(-c2nnc(C(NCc3ccccc3)c3ccc[nH]3)o2)cc1", "note": "(stereo not drawn)", "values": [{"measurement": "IC50", "setting": "A549", "value": 73.8, "unit": "µM"}, {"measurement": "IC50", "setting": "HT-29", "value": 54.5, "unit": "µM"}, {"measurement": "IC50", "setting": "[1]", "value": 41, "unit": "µM"}, {"measurement": "IC50", "setting": "MCF7 [2]", "value": 46.2, "unit": "µM"}]}, {"compound": "Brc1ccc(-c2nnc(C(NCc3ccccc3)c3ccc[nH]3)o2)cc1", "note": "(stereo not drawn)", "values": [{"measurement": "IC50", "setting": "A549", "value": 87.2, "unit": "µM"}, {"measurement": "IC50", "setting": "HT-29", "value": 58.3, "unit": "µM"}, {"measurement": "IC50", "setting": "[1]", "value": 70.6, "unit": "µM"}, {"measurement": "IC50", "setting": "MCF7 [2]", "value": 96.6, "unit": "µM"}]}, {"compound": "COc1ccccc1CNC(c1ccc[nH]1)c1nnc(-c2ccccc2)o1", "note": "(stereo not drawn)", "values": [{"measurement": "IC50", "setting": "A549", "value": 362, "unit": "µM"}, {"measurement": "IC50", "setting": "HT-29", "value": 392, "unit": "µM"}, {"measurement": "IC50", "setting": "[1]", "value": 278, "unit": "µM"}, {"measurement": "IC50", "setting": "MCF7 [2]", "value": 441, "unit": "µM"}]}, {"compound": "COc1ccc(-c2nnc(C(NCc3ccccc3)c3ccc[nH]3)o2)c(OC)c1", "note": "(stereo not drawn)", "values": [{"measurement": "IC50", "setting": "A549", "value": 296, "unit": "µM"}, {"measurement": "IC50", "setting": "HT-29", "value": 392, "unit": "µM"}, {"measurement": "IC50", "setting": "[1]", "value": 418, "unit": "µM"}, {"measurement": "IC50", "setting": "MCF7 [2]", "value": 471, "unit": "µM"}]}, {"compound": "Fc1cc(-c2nnc(C(NCc3ccccc3)c3ccc[nH]3)o2)c(Cl)cc1Cl", "note": "(stereo not drawn)", "values": [{"measurement": "IC50", "setting": "A549", "value": 27.5, "unit": "µM"}, {"measurement": "IC50", "setting": "HT-29", "value": 20, "unit": "µM"}, {"measurement": "IC50", "setting": "[1]", "value": 25.6, "unit": "µM"}, {"measurement": "IC50", "setting": "MCF7 [2]", "value": 21.7, "unit": "µM"}]}, {"compound": "Cc1ccc(CNC(c2ccc[nH]2)c2nnc(-c3ccc(Br)cc3)o2)cc1", "note": "(stereo not drawn)", "values": [{"measurement": "IC50", "setting": "A549", "value": 53.9, "unit": "µM"}, {"measurement": "IC50", "setting": "HT-29", "value": 49.5, "unit": "µM"}, {"measurement": "IC50", "setting": "[1]", "value": 51.9, "unit": "µM"}, {"measurement": "IC50", "setting": "MCF7 [2]", "value": 4.3, "unit": "µM"}, {"measurement": "Ratio IC50", "setting": "MCF7 [3]", "value": 4}]}, {"compound": "COc1cccc2c1C(=O)c1c(O)c3c(c(O)c1C2=O)C[C@@](O)(C(=O)CO)C[C@@H]3O[C@H]1C[C@H](N)[C@H](O)[C@H](C)O1", "note": "[DOXORUBICIN]", "values": [{"measurement": "IC50", "setting": "A549", "value": 13.6, "unit": "µM"}, {"measurement": "IC50", "setting": "HT-29", "value": 16, "unit": "µM"}, {"measurement": "IC50", "setting": "[1]", "value": 15.4, "unit": "µM"}, {"measurement": "IC50", "setting": "MCF7 [2]", "value": 16.9, "unit": "µM"}]}, {"compound": "Cc1ccc(-c2nnc(C(NCc3ccccc3)c3ccc[nH]3)o2)cc1", "note": "(stereo not drawn)", "values": [{"measurement": "IC50", "setting": "A549", "value": 744, "unit": "µM"}, {"measurement": "IC50", "setting": "HT-29", "value": 249, "unit": "µM"}, {"measurement": "IC50", "setting": "[1]", "value": 909, "unit": "µM"}, {"measurement": "IC50", "setting": "MCF7 [2]", "value": 1120, "unit": "µM"}]}, {"compound": "Clc1ccc(CNC(c2ccc[nH]2)c2nnc(-c3ccc(Br)cc3)o2)cc1Cl", "note": "(stereo not drawn)", "values": [{"measurement": "IC50", "setting": "A549", "value": 17.3, "unit": "µM"}, {"measurement": "IC50", "setting": "HT-29", "value": 20, "unit": "µM"}, {"measurement": "IC50", "setting": "[1]", "value": 45.3, "unit": "µM"}, {"measurement": "IC50", "setting": "MCF7 [2]", "value": 31, "unit": "µM"}]}, {"compound": "COc1ccc(CNC(c2ccc[nH]2)c2nnc(-c3ccccc3)o2)cc1", "note": "(stereo not drawn)", "values": [{"measurement": "IC50", "setting": "A549", "value": 278, "unit": "µM"}, {"measurement": "IC50", "setting": "HT-29", "value": 286, "unit": "µM"}, {"measurement": "IC50", "setting": "[1]", "value": 175, "unit": "µM"}, {"measurement": "IC50", "setting": "MCF7 [2]", "value": 142, "unit": "µM"}]}, {"compound": "COc1ccc(-c2nnc(C(NCc3ccc(F)cc3)c3ccc[nH]3)o2)cc1", "note": "(stereo not drawn)", "values": [{"measurement": "IC50", "setting": "A549", "value": 52.8, "unit": "µM"}, {"measurement": "IC50", "setting": "HT-29", "value": 39.4, "unit": "µM"}, {"measurement": "IC50", "setting": "[1]", "value": 14.7, "unit": "µM"}, {"measurement": "IC50", "setting": "MCF7 [2]", "value": 28.9, "unit": "µM"}]}, {"compound": "c1ccc(CNC(c2ccc[nH]2)c2nnc(-c3ccccc3)o2)cc1", "note": "(stereo not drawn)", "values": [{"measurement": "IC50", "setting": "A549", "value": 187, "unit": "µM"}, {"measurement": "IC50", "setting": "HT-29", "value": 198, "unit": "µM"}, {"measurement": "IC50", "setting": "[1]", "value": 231, "unit": "µM"}, {"measurement": "IC50", "setting": "MCF7 [2]", "value": 216, "unit": "µM"}]}, {"compound": "Clc1cccc(-c2nnc(C(NCc3ccc(Cl)c(Cl)c3)c3ccc[nH]3)o2)c1", "note": "(stereo not drawn)", "values": [{"measurement": "IC50", "setting": "A549", "value": 13.3, "unit": "µM"}, {"measurement": "IC50", "setting": "HT-29", "value": 18, "unit": "µM"}, {"measurement": "IC50", "setting": "[1]", "value": 25.1, "unit": "µM"}, {"measurement": "IC50", "setting": "MCF7 [2]", "value": 19, "unit": "µM"}]}, {"compound": "COc1ccc(CNC(c2ccc[nH]2)c2nnc(-c3cccc(Cl)c3)o2)cc1", "note": "(stereo not drawn)", "values": [{"measurement": "IC50", "setting": "A549", "value": 77.5, "unit": "µM"}, {"measurement": "IC50", "setting": "HT-29", "value": 95.6, "unit": "µM"}, {"measurement": "IC50", "setting": "[1]", "value": 84.6, "unit": "µM"}, {"measurement": "IC50", "setting": "MCF7 [2]", "value": 41.7, "unit": "µM"}]}, {"compound": "Cc1cccc(-c2nnc(C(NCc3ccccc3)c3ccc[nH]3)o2)c1", "note": "(stereo not drawn)", "values": [{"measurement": "IC50", "setting": "A549", "value": 430, "unit": "µM"}, {"measurement": "IC50", "setting": "HT-29", "value": 202, "unit": "µM"}, {"measurement": "IC50", "setting": "[1]", "value": 311, "unit": "µM"}, {"measurement": "IC50", "setting": "MCF7 [2]", "value": 480, "unit": "µM"}]}, {"compound": "Clc1cccc(-c2nnc(C(NCc3ccccc3)c3ccc[nH]3)o2)c1", "note": "(stereo not drawn)", "values": [{"measurement": "IC50", "setting": "A549", "value": 62.2, "unit": "µM"}, {"measurement": "IC50", "setting": "HT-29", "value": 48.3, "unit": "µM"}, {"measurement": "IC50", "setting": "[1]", "value": 41.1, "unit": "µM"}, {"measurement": "IC50", "setting": "MCF7 [2]", "value": 56.7, "unit": "µM"}]}, {"compound": "Clc1ccc(-c2nnc(C(NCc3ccccc3)c3ccc[nH]3)o2)cc1Cl", "note": "(stereo not drawn)", "values": [{"measurement": "IC50", "setting": "A549", "value": 25.5, "unit": "µM"}, {"measurement": "IC50", "setting": "HT-29", "value": 41.7, "unit": "µM"}, {"measurement": "IC50", "setting": "[1]", "value": 15.2, "unit": "µM"}, {"measurement": "IC50", "setting": "MCF7 [2]", "value": 13.9, "unit": "µM"}]}, {"compound": "COc1ccc(-c2nnc(C(NCc3ccccc3)c3ccc[nH]3)o2)cc1", "note": "(stereo not drawn)", "values": [{"measurement": "IC50", "setting": "A549", "value": 326, "unit": "µM"}, {"measurement": "IC50", "setting": "HT-29", "value": 344, "unit": "µM"}, {"measurement": "IC50", "setting": "[1]", "value": 170, "unit": "µM"}, {"measurement": "IC50", "setting": "MCF7 [2]", "value": 460, "unit": "µM"}]}]}
